# Results: ChEMBL document CHEMBL1134374, “High-throughput permeability pH profile and high-throughput alkane/water log P with artificial membranes” (J Med Chem, 2001)
# Columns and labels:
# [1] = % absorbed in human GI-tract; format: ADME, organism-based; conditions: in vivo, read-out: % absorbed
# [2] = Partition coefficient (logD6.8); format: physicochemical; conditions: octanol/water, pH 6.8
# [3] = Effective permeability (Pe) across a hexadecane membrane (pH 6.8); format: ADME
# How it was run: (§1)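 Passive permeation from donor to acceptor across a polycarbonate filter (3 µm pores, 9–10 µm thick) coated with hexadecane left after hexane evaporation. Donor held 50 µg/mL compound in buffer with 5% DMSO and 100 mM KCl; acceptor held buffer with 5% DMSO. Incubated 5 h at room temperature with light shaking. Acceptor UV absorbance read at 260–290 nm. Wells below 5 kΩ resistance discarded.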
# [4] = Highest effective permeability across hexadecane membrane (pH 4-8); format: ADME; how it was run: as §1
# [5] = Effective permeability corrected for ionization; format: ADME
# How it was run: (§2)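 Derived from hexadecane-membrane Pe measured across a pH range, combined with aqueous pKa. Pe is corrected for ionization to give Pul. Pul is then corrected for the unstirred water layer by the Gutknecht–Tosteson relation to give the intrinsic permeability P0.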
# [6] = Intrinsic permeability of the compound; format: ADME; how it was run: as §2
# [7] = Partition coefficient (logP) (hexadecane); format: physicochemical; conditions: hexadecane/water
# [8] = Intrinsic permeability measured with HDM assay; format: ADME; how it was run: as §2
# [9] = Effective permeability measured with HDM assay; format: ADME; how it was run: as §1
SMILES,Fa [1] [%],logD ([2]; read-out: logD),Log Pe [3] [cm s-1],Log Pe [4] [cm s-1],"Log Pe,max [5]",Log Po [6],logP [7],logD [2],Log Po [8],"Log Pe,max [9]"
CCCCC(=O)N(Cc1ccc(-c2ccccc2-c2nnn[nH]2)cc1)[C@H](C(=O)O)C(C)C,55,-1.6,,,,,,,,
O=C(O)CN(CCN(CC(=O)O)Cc1ccccc1O)Cc1ccccc1O,5,-0.2,-5.1,-5.1,,,,,,
Nc1nc2c(ncn2COCCO)c(=O)[nH]1 [ACYCLOVIR],,-2,-4.8,-4.8,,,,,,
C=CCc1ccccc1OCC(O)CNC(C)C (configuration not stated) [ALPRENOLOL],,0.3,-4,-4,-3.6,-1.6,1.3,,,
N=C(N)NC(=O)c1nc(Cl)c(N)nc1N [AMILORIDE],50,-2.1,-4.6,-4.4,,,,,,
NC(=O)N1c2ccccc2C=Cc2ccccc21 [CARBAMAZEPINE],,2.4,-3.9,-3.9,,,,,,
CN(C)CCCN1c2ccccc2Sc2ccc(Cl)cc21 [CHLORPROMAZINE],100,2.9,-3.7,-3.5,-3.6,1.3,4.7,,,
CN/C(=N/CCSCc1nc[nH]c1C)NC#N [CIMETIDINE],95,0.1,-4,-4,,,,,,
CN1CCN(C2=Nc3cc(Cl)ccc3Nc3ccccc32)CC1 [CLOZAPINE],100,,,,,,,3,,
CC(=O)N(O)CCCCCNC(=O)CCC(=O)N(O)CCCCCNC(=O)CCC(=O)N(O)CCCCCN [DEFEROXAMINE],2,-3,-5.3,-5.3,,,,,,
O=C(O)Cc1ccccc1Nc1c(Cl)cccc1Cl [DICLOFENAC],,,,,-3.7,-1.3,,,,
NC(N)=Nc1nc(CSCCC(N)=NS(N)(=O)=O)cs1 [FAMOTIDINE],45,-0.8,-4.6,-4.3,,,,,,
N=C(N)N/N=C/c1c(Cl)cccc1Cl [GUANABENZ],,0.9,-5,-4.4,-4.9,-4.6,-1.6,,,
NS(=O)(=O)c1cc2c(cc1Cl)NCNS2(=O)=O [HYDROCHLOROTHIAZIDE],67,,-4.7,-4.2,,,,,,
CC(C)Cc1ccc(C(C)C(=O)O)cc1 (configuration not stated) [IBUPROFEN],,,,,-3.7,-0.9,1.95,,-0.9,-3.7
CC(C(=O)O)c1cccc(C(=O)c2ccccc2)c1 (configuration not stated) [KETOPROFEN],,,,,-3.6,-2.7,,,,

SMILES,Fa [1] [%],logD ([2]; read-out: logD),Log Pe [3] [cm s-1],Log Pe [4] [cm s-1],"Log Pe,max [5]",Log Po [6],logP [7],logD [2],Log Po [8],"Log Pe,max [9]"
CC(CCc1ccccc1)NCC(O)c1ccc(O)c(C(N)=O)c1 (configuration not stated) [LABETALOL],90,0.5,-4.2,-3.8,,,,,,
CN(Cc1cnc2nc(N)nc(N)c2n1)c1ccc(C(=O)N[C@@H](CCC(=O)O)C(=O)O)cc1 [METHOTREXATE],20,-3,-4.7,-4.7,,,,,,
Cc1ccccc1N1C(=O)c2cc(S(N)(=O)=O)c(Cl)cc2NC1C (configuration not stated) [METOLAZONE],,4.1,-4.6,-4.6,,,,,,
COCCc1ccc(OCC(O)CNC(C)C)cc1 (configuration not stated) [METOPROLOL],,-0.8,-4.2,-4.2,-3.6,-2.8,-0.4,,,
O=C1NC(=O)C(c2ccccc2)(c2ccccc2)N1 [PHENYTOIN],90,2.2,-4,-4,-4.4,-3.6,-0.3,,,
CN1C(C(=O)Nc2ccccn2)=C(O)c2ccccc2S1(=O)=O [PIROXICAM],,0.3,-4,-3.3,,,,,,
CC(=O)[C@H]1CC[C@H]2[C@@H]3CCC4=CC(=O)CC[C@]4(C)[C@H]3CC[C@]12C [PROGESTERONE],91,4.3,-3.8,-3.8,,,,,,
CC(C)NCC(O)COc1cccc2ccccc12 (configuration not stated) [PROPRANOLOL],,,-4.4,-4,,,,,,
CN/C(=C/[N+](=O)[O-])NCCSCc1ccc(CN(C)C)o1 [RANITIDINE],50,-1.1,-4.6,-4.5,,,,,,
O=C(O)c1ccccc1O [SALICYLIC ACID],,,,,-3.4,-3.2,-1,,,
O=C(O)c1cc(/N=N/c2ccc(S(=O)(=O)Nc3ccccn3)cc2)ccc1O [SULFASALAZINE],,-0.7,-4.9,-4.9,,,,,,
CCN1CCCC1CNC(=O)c1cc(S(N)(=O)=O)ccc1OC (configuration not stated) [SULPIRIDE],,,-4.6,-4.6,,,,,,
CC(C)(C)NCC(O)c1cc(O)cc(O)c1 (configuration not stated) [TERBUTALINE],70,-2,-4.1,-4.1,,,,,,
C[C@]12CC[C@H]3[C@@H](CCC4=CC(=O)CC[C@@]43C)[C@@H]1CC[C@@H]2O [TESTOSTERONE],100,3.9,-3.5,-3.5,,,,,,
CC(C)(C)NC[C@H](O)COc1nsnc1N1CCOCC1 [TIMOLOL],72,-0.7,-4.4,-4.2,-3.6,-3.2,-1,,,
CC(=O)CC(c1ccccc1)c1c(O)c2ccccc2oc1=O (configuration not stated) [WARFARIN],,0.6,-3.8,-3.8,-3.6,-2.3,1,,,
